STAT1 activator: STAT1 signaling activators, primary screen, cell-based, HTS, luciferase reporter; NIH 3T3 STAT1-luciferase reporter, IFN-gamma, luminescence; 100% = IFN-gamma alone, no compound; AID 932, 2007; 200,000 tested, 2.6% active; activation (% of control), % at 5.5 µM;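 active = activation above the screen-wide mean activation plus 3 SD, cut at about 130% in these data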;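 note: raw ratio to IFN-gamma control signal so 100% means no change and 0% no light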
STAT1 inh: STAT1 signaling inhibitors, primary screen, cell-based, HTS, luciferase reporter; 200,000 tested, 0.35% active; NIH 3T3 STAT1-luciferase reporter, IFN-gamma, luminescence; inhibition, % at 5.5 µM;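 active = inhibition above a set limit, the mean inhibition across all tested compounds plus 3 SD, cut at about 34% in these data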;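 note: 0% = IFN-gamma with DMSO and 100% = IFN-gamma with 300 µM nifuroxazide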
HSV replic up: enhancers of HSV replication in host cells, fold increase, host cell viability | 220,000 tested, 0.005% active | maximum fold increase | HSV replication augmentation in cells; in the data active = maximum fold increase above about 1.5; tested in PC3 cells
STAT3 blocker: IL-6 driven STAT3 reporter inhibitors, primary screen, U3A cells, luciferase, luminescence, MLSCN library. IL-6 STAT3-luciferase reporter; host cell line lacks STAT1. inhibition, % at 5.5 µM. 190,000 tested, 0.89% active. AID 862, 2007;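 active = inhibition above the mean inhibition across all screened compounds plus 3 SD, cut at about 44% in these data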;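 note: 0% = DMSO only wells and 100% = 100 µM nifuroxazide control wells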
KCC2 mod: KCC2 cotransporter modulators, thallium flux, primary screen, cell-based, HEK293 KCC2, FluoZin-2 fluorescence, MLSMR; Solute carrier family 12 member 5 (Homo sapiens), Q9H2X9; B-score of Tl+ flux slope (higher = more flux/activation; lower = inhibition) at 10 µM; KCC2 cells, thallium flux FluoZin-2 fluorescence; AID 1456, 2008; 190,000 tested, 2.2% active;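 active = thallium flux slope and its plate-corrected score both differing from the plate sample mean at a set confidence after two filtering rounds, in either direction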;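 note: slope of fluorescence scaled to starting intensity during 10 to 20 s after thallium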
STAT3 act: IL-6 driven STAT3 reporter potentiators, primary screen, U3A cells, luciferase, luminescence, MLSCN library. IL-6 STAT3-luciferase reporter; 100% = signal with IL-6 EC80 alone. activation (% of control), % at 5.6 µM. 190,000 tested, 0.91% active. AID 871, 2007;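 active = activation above the screen-wide mean of compound activation plus 3 SD, cut at about 130% in these data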;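 note: 0% = background luminescence of wells with medium and substrate only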
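Test system: Human STAT1-deficient U3A cells with stable STAT3-luciferase reporter | Also added: Interleukin-6, 33 ng/mL | Timing: Compound pre-incubation 1 h before IL-6, then 6 h stimulation at 37 °C | Technique: Luciferase reporter luminescence | Read-out: Percent of IL-6-only median luminescence | Benchmarks: IL-6-only wells as 100% reference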
* hit, by the source's call; i = inactive; · = no result given. Rows were chosen to be rich in hits. Some 5.5% of all compounds tested hit in one or more screens of this group.

SMILES	STAT1 activator	STAT1 inh	HSV replic up	STAT3 blocker	KCC2 mod	STAT3 act
COc1cc(/C=N/NC(=O)c2ccoc2C)ccc1O	138*	-42	i	13	-0.56	88
Cc1ccc2c(c1)[nH]c1c(N3CCN(Cc4ccccc4)CC3)ncnc12	80	22	i	31	-0.37	76
Cc1cc(C)nc(-n2nc(C)c(Sc3ccc(F)cc3)c2N)n1	131*	-33	i	-28	-0.31	125
C(#Cc1ccccc1)Cn1nnc2ccccc21	134*	-37	i	14	-2.1	93
CCc1ccccc1NC(=S)N(CCN1CCCCC1)Cc1ccco1	97	3	i	16	-1	88
COc1ccc(N/C=C2\CCOC2=O)cc1	91	11	i	10	0.076	96
CCc1ccc(/C=c2\s/c(=C\C(=O)C(C)(C)C)[nH]c2=O)cc1	99	-2	i	9	7*	93
COc1cc(/C=N/NC(=O)c2cccnc2)ccc1OCC(=O)Nc1ccccc1Cl	136*	-39	i	-3	-0.54	104
O=C(Nc1ccc(NC(=O)c2cccs2)cc1Cl)c1ccco1	131*	-35	i	18	0.038	94
COc1ccc(-c2ccc(-c3nnn(CC(C)=O)n3)cc2)cc1	133*	-36	i	11	0.013	95
Cc1cccc(Nc2ncc3c(n2)CC(C)CC3=O)c1 (stereo unspecified)	135*	-38	i	14	0.75	91
COc1ccc(NC(=O)c2ccc(-c3ccc(C)c4ccccc34)o2)cc1	99	1	i	7	0.28	92
COc1ccc(/C=C/C(=O)NC(=S)NNC(=O)c2cc(OC)c(OC)c(OC)c2)cc1OC	·	·	i	·	-0.42	·
Clc1ccc2nc(CSc3nnc4ccccn34)cn2c1	141*	-45	i	-2	0.095	105
O=C(O)/C=C\c1cccc(-n2cnnn2)c1	104	-5	i	3	0.25	100
O=C1OCc2ccc(NS(=O)(=O)c3ccc(C(F)(F)F)cc3)cc21	·	·	i	·	-0.38	·
Cc1cccc(N=C2NC(=O)/C(=C/C=C/c3ccco3)S2)c1C	101	-1	·	-5	4.3*	103
O=C(Nc1ccon1)c1ccc(N2CCCCC2)c([N+](=O)[O-])c1	150*	-58	i	-5	-0.71	110
CC(C)Cc1cc(C(=O)NCc2cccs2)no1	134*	-40	i	-20	-1.4	115
CC(=O)NC(=S)Nc1sc2c(c1C(N)=O)CCC(C)C2 (stereo unspecified)	132*	-37	i	5	·	98
COc1ccc(Br)cc1C(=O)Nc1cc(C)cc(C)c1	106	-7	i	5	-0.14	99
CCn1c(=S)[nH]c2cc(C(=O)OC)ccc2c1=O	88	13	i	-1	9.2*	101
O=C1C(Cl)=C(NC2CCCCC2)C(=O)N1c1ccc(Cl)cc1	141*	-45	i	-8	0.15	110
CCOC(=O)c1c(NC(=O)C2CCCCC2C(=O)O)sc2c1CCCCC2 (stereo unspecified)	98	2	i	9	-1.2	100
CS(=O)c1ccccc1-c1nc(-c2ccc(Cl)cc2)no1 (stereo unspecified)	138*	-42	i	11	-0.066	92
SMILES	STAT1 activator	STAT1 inh	HSV replic up	STAT3 blocker	KCC2 mod	STAT3 act
CCOC(=O)c1c(NC(=O)C2CC(Cl)=CCC2C(=O)O)sc2c1CC(C)(C)OC2 (stereo unspecified)	85	17	i	4	-1.6	99
CC(C)NC(=O)C1CCCN(c2nnc(-n3cccc3)s2)C1 (stereo unspecified)	96	5	i	4	0.32	101
O=C(Nc1ccc(NC(=O)C2CC2)nc1)c1ccccn1	100	-1	i	40	·	71
O=C(c1cccc(S(=O)(=O)N2CCOCC2)c1)N(Cc1ccc(F)cc1)Cc1ccco1	98	1	i	-29	-0.6	134*
O=C(Cc1coc(-c2ccc(F)cc2)n1)NCc1ccccc1	96	5	i	4	-2.6*	100
CCOC(=O)c1c(C)[nH]c(C)c1C(=O)COC(=O)CNC(=O)C1CCCCC1	102	-4	i	-6	0.84	107
O=C(CN1C(=O)NC2NC(=O)NC21)N/N=C/c1ccccc1F (stereo unspecified)	99	1	i	-4	0.83	108
CS(=O)(=O)c1ccc(C(=O)NC2CCCc3ccccc32)cc1 (stereo unspecified)	97	3	i	1	-0.017	101
CCCCOc1cccc(C(=O)NC(=S)Nc2ccc(Cl)c(C(=O)O)c2)c1	110	-13	i	-8	-1.7	109
CC1(C)C2CC=C(/C=N/NC(=S)Nc3cccnc3)C1C2 (stereo unspecified)	103	-4	i	-6	1.3	107
COc1ccc2[nH]cc(CCNC(=O)C3CCCO3)c2c1 (stereo unspecified)	94	6	i	18	1.6	94
Cn1cccc1C(=O)C(=O)Nc1ccccc1	121	-23	i	28	-0.48	79
O=C(Nc1ccccc1Br)c1ccc(OC(=S)N2CCOCC2)cc1	135*	-40	i	14	-0.46	90
O=C(NC(Nc1nc2ccc([N+](=O)[O-])cc2s1)(C(F)(F)F)C(F)(F)F)c1cccnc1	59	46*	i	71*	-0.36	42
CN1CCN(CCCc2c3c(cc4c2CCC4)CCC3)CC1	99	1	i	-15	0.5	108
Cc1ccc(C(=O)Nc2ncc(C)s2)o1	135*	-41	i	9	·	93
Cc1cc(C(=O)N/N=C2\CC(=O)c3ccccc32)c(C)n1-c1ccccc1	137*	-43	i	14	-1.3	92
COc1ccc(C(=O)C2CCCN(C(=O)c3cc(C)nc(C)n3)C2)cc1OC (stereo unspecified)	110	-12	i	-1	0.25	102
O=C(COC(=O)c1ccc(Br)cc1)NCc1ccc(F)cc1	100	0	i	-1	-1.3	100
CCOC(=O)c1c(-c2ccccc2)csc1NC(=O)c1cc2ccccc2oc1=O	93	7	i	2	-0.0068	98
COc1ccc(Nc2nc(Nc3ccc(OC)cc3OC)nc(N3CCN(C)CC3)n2)c(OC)c1	99	2	i	12	-0.5	93
O=c1[nH]c(N/N=C\c2ccc(F)cc2)nc2ccccc12	150*	-56	i	25	0.61	83
CC(C)N(Cc1nccn1C)C(=O)CCc1nnc(CCCc2ccccc2)o1	137*	-40	i	-8	-0.17	112
COC(=O)CCc1sc(Nc2ccccc2)nc1-c1ccc(OC)cc1	138*	-42	i	-13	0.015	109

Bioassay records (PubChem BioAssay)
